Measurements: the M2OR odorant receptor database
Where a chain is given by its changes, count along the chain named.

Legend:
Conditions in all cases: stereoisomer not certain
OR5K3 (Homo sapiens) = molecular target: T1, OR5K3 (Homo sapiens) (UniProt A6NET4)
T1 sequence (whole entry): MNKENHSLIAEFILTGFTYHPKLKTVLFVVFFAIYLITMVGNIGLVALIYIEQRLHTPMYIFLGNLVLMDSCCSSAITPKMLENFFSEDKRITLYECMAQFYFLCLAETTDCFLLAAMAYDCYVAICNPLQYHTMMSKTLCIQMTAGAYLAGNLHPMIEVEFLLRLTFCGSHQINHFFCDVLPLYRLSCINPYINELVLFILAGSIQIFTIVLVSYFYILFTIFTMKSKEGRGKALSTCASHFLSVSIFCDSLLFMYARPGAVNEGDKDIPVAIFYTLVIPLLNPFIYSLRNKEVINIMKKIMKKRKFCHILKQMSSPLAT
Method in brief: (§1)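 Each receptor–molecule pair is labelled responsive or non-responsive (inactive) according to whether the original authors judged the measured signal statistically different from baseline. The data were taken from the main text and supplementary material of published papers and checked for typos and inconsistencies. Assay methods differed by source, with transient luciferase assays in mammalian cell lines being common.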

OR5K4 (Homo sapiens) = molecular target: T2, OR5K4 (Homo sapiens) (UniProt A6NMS3)
T2 sequence (whole entry): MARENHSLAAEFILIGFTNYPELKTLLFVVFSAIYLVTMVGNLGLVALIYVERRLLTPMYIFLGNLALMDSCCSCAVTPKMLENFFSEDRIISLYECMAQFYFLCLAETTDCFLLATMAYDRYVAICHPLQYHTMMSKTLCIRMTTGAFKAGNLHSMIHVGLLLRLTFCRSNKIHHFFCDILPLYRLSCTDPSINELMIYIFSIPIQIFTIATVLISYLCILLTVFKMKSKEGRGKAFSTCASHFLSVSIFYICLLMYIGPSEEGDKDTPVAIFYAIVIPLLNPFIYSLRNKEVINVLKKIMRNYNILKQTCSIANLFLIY
Method in brief: as §1

OR5L1 (Homo sapiens) = molecular target: T3, OR5L1 (Homo sapiens) (UniProt Q8NGL2)
T3 sequence (whole entry): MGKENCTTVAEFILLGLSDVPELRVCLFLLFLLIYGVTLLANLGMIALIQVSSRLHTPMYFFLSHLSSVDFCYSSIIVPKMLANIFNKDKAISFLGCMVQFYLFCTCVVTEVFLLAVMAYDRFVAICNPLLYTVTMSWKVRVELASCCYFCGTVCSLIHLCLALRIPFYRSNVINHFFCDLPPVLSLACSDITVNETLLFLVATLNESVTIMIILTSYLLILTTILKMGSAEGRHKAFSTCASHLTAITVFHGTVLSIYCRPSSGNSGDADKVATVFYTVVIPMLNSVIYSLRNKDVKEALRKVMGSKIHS
Method in brief: as §1

OR5L2 (Homo sapiens) = molecular target: T4, OR5L2 (Homo sapiens) (UniProt Q8NGL0)
T4 sequence (whole entry): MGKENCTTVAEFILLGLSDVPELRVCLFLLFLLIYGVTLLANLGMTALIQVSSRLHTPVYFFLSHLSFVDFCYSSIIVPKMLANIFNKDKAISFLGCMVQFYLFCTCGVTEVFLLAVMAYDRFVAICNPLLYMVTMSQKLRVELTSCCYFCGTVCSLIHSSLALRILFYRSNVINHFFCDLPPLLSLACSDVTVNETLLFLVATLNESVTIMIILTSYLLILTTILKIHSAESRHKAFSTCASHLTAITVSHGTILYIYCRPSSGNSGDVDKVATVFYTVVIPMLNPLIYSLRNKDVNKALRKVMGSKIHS
Method in brief: as §1

OR5M1 (Homo sapiens) = molecular target: T5, OR5M1 (Homo sapiens) (UniProt Q8NGP8)
T5 sequence (whole entry): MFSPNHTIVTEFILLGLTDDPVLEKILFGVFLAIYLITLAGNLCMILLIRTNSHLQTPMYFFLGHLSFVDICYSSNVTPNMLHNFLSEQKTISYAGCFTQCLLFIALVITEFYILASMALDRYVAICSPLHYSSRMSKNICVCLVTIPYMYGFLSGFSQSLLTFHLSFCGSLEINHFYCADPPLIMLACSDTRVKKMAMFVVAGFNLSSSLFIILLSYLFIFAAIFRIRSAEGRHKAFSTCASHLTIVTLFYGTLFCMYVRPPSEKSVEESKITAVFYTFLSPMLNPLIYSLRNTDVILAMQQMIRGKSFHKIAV
Method in brief: as §1

OR5M1 T295R M301I = system: T6, OR5M1 T295R M301I
T6 sequence (whole entry): T5 sequence (whole entry) with T295R, M301I
Method in brief: as §1

OR5M10 (Homo sapiens) = molecular target: T7, OR5M10 (Homo sapiens) (UniProt Q6IEU7)
T7 sequence (whole entry): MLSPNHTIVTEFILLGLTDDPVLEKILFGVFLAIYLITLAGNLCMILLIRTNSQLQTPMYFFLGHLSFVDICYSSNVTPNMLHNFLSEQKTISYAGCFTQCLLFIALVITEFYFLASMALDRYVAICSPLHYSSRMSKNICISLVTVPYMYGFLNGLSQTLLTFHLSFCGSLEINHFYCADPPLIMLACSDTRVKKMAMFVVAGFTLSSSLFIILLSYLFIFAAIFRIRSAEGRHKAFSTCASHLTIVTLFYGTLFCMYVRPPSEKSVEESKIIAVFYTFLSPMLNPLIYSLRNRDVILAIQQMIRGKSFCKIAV
Method in brief: as §1

OR5M11 (Homo sapiens) = molecular target: T8, OR5M11 (Homo sapiens) (UniProt Q96RB7)
T8 sequence (whole entry): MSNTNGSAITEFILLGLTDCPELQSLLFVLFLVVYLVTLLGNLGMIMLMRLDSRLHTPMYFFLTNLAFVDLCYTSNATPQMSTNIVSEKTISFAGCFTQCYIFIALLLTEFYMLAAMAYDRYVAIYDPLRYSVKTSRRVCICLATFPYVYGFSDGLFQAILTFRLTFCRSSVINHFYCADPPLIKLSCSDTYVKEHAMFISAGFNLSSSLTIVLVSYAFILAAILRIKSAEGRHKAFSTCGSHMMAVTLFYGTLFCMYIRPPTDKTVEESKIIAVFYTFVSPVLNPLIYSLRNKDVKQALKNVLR
Method in brief: as §1

OR5M3 (Homo sapiens) = molecular target: T9, OR5M3 (Homo sapiens) (UniProt Q8NGP4)
T9 sequence (whole entry): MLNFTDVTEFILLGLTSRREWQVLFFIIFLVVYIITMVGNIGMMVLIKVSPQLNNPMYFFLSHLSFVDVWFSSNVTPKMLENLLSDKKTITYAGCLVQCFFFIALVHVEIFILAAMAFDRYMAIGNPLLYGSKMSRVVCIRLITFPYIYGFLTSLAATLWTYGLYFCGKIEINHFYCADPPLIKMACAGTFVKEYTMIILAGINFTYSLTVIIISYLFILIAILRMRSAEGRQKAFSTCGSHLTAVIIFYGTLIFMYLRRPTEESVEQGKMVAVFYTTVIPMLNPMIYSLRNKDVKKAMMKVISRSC
Method in brief: as §1

OR5M3 N3Y A156T = system: T10, OR5M3 N3Y A156T
T10 sequence (whole entry): T9 sequence (whole entry) with N3Y, A156T
Method in brief: as §1

OR5M8 (Homo sapiens) = molecular target: T11, OR5M8 (Homo sapiens) (UniProt Q8NGP6)
T11 sequence (whole entry): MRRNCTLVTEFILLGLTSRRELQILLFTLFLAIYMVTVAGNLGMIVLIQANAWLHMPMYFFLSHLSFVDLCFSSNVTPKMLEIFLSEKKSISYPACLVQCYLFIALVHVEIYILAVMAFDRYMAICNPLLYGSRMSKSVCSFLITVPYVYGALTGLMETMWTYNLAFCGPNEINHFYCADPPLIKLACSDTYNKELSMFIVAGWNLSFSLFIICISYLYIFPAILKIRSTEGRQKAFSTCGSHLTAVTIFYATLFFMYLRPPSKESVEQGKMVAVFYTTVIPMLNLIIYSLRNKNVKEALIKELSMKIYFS
Method in brief: as §1

OR5M9 (Homo sapiens) = molecular target: T12, OR5M9 (Homo sapiens) (UniProt Q8NGP3)
T12 sequence (whole entry): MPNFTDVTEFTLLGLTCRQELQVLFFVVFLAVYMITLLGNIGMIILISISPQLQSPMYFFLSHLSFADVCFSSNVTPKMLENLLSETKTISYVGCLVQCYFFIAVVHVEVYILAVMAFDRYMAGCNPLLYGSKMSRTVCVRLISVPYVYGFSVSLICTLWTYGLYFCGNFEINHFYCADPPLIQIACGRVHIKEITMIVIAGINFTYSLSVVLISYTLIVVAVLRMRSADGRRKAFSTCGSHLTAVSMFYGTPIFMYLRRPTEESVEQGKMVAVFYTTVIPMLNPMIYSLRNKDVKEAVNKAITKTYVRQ
Method in brief: as §1

OR5MA L2F C311H = system: T13, OR5MA L2F C311H
T13 sequence (whole entry): T7 sequence (whole entry) with L2F, C311H
Method in brief: as §1

OR5MA L2F Q54H C311H = system: T14, OR5MA L2F Q54H C311H
T14 sequence (whole entry): T7 sequence (whole entry) with L2F, Q54H, C311H
Method in brief: as §1

OR5P2 (Homo sapiens) = molecular target: T15, OR5P2 (Homo sapiens) (UniProt Q8WZ92)
T15 sequence (whole entry): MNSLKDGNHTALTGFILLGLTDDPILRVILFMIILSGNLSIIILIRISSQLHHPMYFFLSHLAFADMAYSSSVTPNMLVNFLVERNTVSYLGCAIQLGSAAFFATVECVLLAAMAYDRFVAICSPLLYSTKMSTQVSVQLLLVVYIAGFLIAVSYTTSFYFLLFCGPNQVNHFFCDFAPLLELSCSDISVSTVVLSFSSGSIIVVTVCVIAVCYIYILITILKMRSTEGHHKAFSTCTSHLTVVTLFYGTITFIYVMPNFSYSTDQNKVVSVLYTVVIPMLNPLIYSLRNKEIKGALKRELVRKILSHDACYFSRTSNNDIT
Method in brief: as §1

OR5P3 (Homo sapiens) = molecular target: T16, OR5P3 (Homo sapiens) (UniProt Q8WZ94)
T16 sequence (whole entry): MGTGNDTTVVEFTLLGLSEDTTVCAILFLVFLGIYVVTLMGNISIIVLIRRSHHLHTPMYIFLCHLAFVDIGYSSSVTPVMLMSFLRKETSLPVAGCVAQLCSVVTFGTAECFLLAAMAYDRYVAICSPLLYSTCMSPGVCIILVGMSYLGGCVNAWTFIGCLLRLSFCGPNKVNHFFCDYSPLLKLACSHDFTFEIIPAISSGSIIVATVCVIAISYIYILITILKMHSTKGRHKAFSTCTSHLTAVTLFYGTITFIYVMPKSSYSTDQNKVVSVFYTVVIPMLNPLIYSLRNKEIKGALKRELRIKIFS
Method in brief: as §1

OR5P3 L301R = system: T17, OR5P3 L301R
T17 sequence (whole entry): T16 sequence (whole entry) with L301R
Method in brief: as §1

OR5R1 C122R S128G F184L = system: T18, OR5R1 C122R S128G F184L
T18 sequence (whole entry): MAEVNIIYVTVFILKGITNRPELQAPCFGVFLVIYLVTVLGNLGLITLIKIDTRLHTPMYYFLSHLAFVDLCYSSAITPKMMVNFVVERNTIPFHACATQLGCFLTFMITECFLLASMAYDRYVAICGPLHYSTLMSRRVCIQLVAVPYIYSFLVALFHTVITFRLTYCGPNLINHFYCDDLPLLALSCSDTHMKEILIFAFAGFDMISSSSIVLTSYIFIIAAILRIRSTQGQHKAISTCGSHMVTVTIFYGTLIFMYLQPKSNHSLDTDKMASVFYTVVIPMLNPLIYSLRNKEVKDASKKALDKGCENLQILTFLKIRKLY
Method in brief: as §1

OR5T1 (Homo sapiens) = molecular target: T19, OR5T1 (Homo sapiens) (UniProt Q8NG75)
T19 sequence (whole entry): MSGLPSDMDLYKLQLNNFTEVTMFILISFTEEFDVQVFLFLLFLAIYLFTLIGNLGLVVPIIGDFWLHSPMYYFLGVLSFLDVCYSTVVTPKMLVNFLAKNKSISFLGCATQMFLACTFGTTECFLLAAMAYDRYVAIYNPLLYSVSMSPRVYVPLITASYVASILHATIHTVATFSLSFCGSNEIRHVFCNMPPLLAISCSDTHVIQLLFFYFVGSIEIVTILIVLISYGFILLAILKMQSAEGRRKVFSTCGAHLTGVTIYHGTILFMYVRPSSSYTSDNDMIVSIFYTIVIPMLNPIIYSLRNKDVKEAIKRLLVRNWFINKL
Method in brief: as §1

OR5T2 (Homo sapiens) = molecular target: T20, OR5T2 (Homo sapiens) (UniProt Q8NGG2)
T20 sequence (whole entry): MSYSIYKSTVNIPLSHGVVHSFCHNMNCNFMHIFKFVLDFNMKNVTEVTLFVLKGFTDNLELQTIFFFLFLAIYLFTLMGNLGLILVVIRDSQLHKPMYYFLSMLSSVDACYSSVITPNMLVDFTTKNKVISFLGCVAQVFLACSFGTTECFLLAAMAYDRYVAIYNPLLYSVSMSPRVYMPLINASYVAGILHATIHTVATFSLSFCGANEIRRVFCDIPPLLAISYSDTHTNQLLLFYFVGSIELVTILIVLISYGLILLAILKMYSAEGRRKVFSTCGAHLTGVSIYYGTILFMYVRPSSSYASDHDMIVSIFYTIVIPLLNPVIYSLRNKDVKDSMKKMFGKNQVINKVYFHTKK
Method in brief: as §1

Measured: odorant receptor agonist call

CCCCCCC=CCCC=O
inactive: all assays above

CC1=NC(C)C(C)S1 (stereo not given)
inactive: all assays above

CCc1ncc(C)nc1CC
inactive: OR5K3 (Homo sapiens) | OR5K4 (Homo sapiens) | OR5M3 (Homo sapiens)

Cc1nccnc1C
inactive: OR5K3 (Homo sapiens) | OR5K4 (Homo sapiens)

CC(CO)CS (stereo not given)
not listed: OR5M1 T295R M301I | OR5M3 N3Y A156T | OR5MA L2F C311H | OR5MA L2F Q54H C311H | OR5P3 L301R | OR5R1 C122R S128G F184L
inactive: all other assays above

CC1CCc2nccnc21 (stereo not given)
inactive: OR5K3 (Homo sapiens) | OR5K4 (Homo sapiens)

CCc1nccnc1C(C)=O
inactive: OR5K3 (Homo sapiens) | OR5K4 (Homo sapiens)

CCc1nccnc1CC
inactive: OR5K3 (Homo sapiens) | OR5K4 (Homo sapiens)

CC1=C(O)C(=O)C(C)O1 (stereo not given)
active: OR5M3 (Homo sapiens)
inactive: all other assays above
